Compounds with a hit are over-represented: about 0.99% of the library has one in this group of screens.
Arr AP2 block – inhibitors of beta-arrestin/AP2 binding, primary screen, biochemical, GPCR trafficking, flow cytometry; inhibition, % at 10 µM; AID 504490, 2011; beta-arrestin 1 C-terminal peptide binding to AP2 beta2-adaptin appendage (human); 340,000 compounds, 0.31% hits; FITC-arrestin peptide / GST-AP2 beads; AP2 beta2 appendage carries R879A mutation;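 active = inhibition above a set limit, near 3 SD of compounds lacking own fluorescence, cut at about 54% in these data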;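 note: plate controls were DMSO wells for no effect and 5 µM unlabelled arrestin peptide for full effect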
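Assay system: GST-AP2 R879A bound to glutathione beads, E. coli-expressed; Medium: PBS with 0.05% Tween 20 and 0.1% BSA; Also added: fluorescein-tagged arrestin peptide at 50 nM final; Timing: 12 min plus 1 h, RT; Measured by: flow cytometry, FL1 (488/535 nm); Evaluation: percent drop in bead-associated FITC signal.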
DYRK1A inh – rat Dyrk1A kinase inhibitors, primary screen, biochemical, single point, plate reader | AID 504441, 2011 | ADP-Glo luminescence, NFATc1 peptide | Dual specificity tyrosine-phosphorylation-regulated kinase 1A (Rattus norvegicus), Q63470 | inhibition, % at 12.5 µM | 310,000 compounds, 0.43% hits; in the data active = inhibition above about 50%;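 note: plate controls were vehicle with enzyme for no effect and no enzyme for full effect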
GSK3B inh – human GSK3beta kinase inhibitors, primary screen, biochemical, cell-free homogeneous, HTS; Glycogen synthase kinase-3 beta (Homo sapiens), P49841; GST-GSK3beta kinase, ADP-Glo luminescence, 60 min; hits give low values; activity score (negative = inhibition), % at 10 µM; 300,000 compounds, 0.038% hits; AID 2097, 2009;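 active = more than half of replicate wells score below -50%, meaning over 50% inhibition versus plate controls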;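 note: 0% = median DMSO wells and -100% = median GW8510 positive control wells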
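Test system: GST-tagged human GSK3beta kinase, cell-free; evaluation: activity score scaled between in-plate DMSO and GW8510 controls; measured by: ADP-Glo luminescence; incubation: 60 min reaction, RT; benchmarks: DMSO and 20 µM GW8510; reagent: peptide substrate plus 25 µM ATP (final); medium: Tris/MgCl2 kinase buffer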
Rin1-Abl PPI inh – inhibitors of Rin1-Abl protein binding, primary screen, biochemical, TR-FRET. inhibition, % at 7.35 µM. 360,000 compounds, 0.4% hits; in the data active = inhibition above about 5%, passing the limit was not always enough
GSK3A inh – blockers of GSK3A enzyme activity – biochemical, luminescence, cell-free homogeneous, HTS, primary screen | inhibition, % at 10 µM | AID 2650, 2010 | Glycogen synthase kinase-3 alpha (Homo sapiens), P49840 | 320,000 compounds, 0.1% hits | GSK-3 alpha kinase, ADP-Glo luminescence, 60 min;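 active = more than half of replicates show inhibition above 20%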;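 note: GST-tagged GSK-3 alpha with peptide substrate and 25 µM ATP; 0% = DMSO neutral wells and 100% = GW8510 positive control wells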
Target sequence (P49840 whole entry, looked up): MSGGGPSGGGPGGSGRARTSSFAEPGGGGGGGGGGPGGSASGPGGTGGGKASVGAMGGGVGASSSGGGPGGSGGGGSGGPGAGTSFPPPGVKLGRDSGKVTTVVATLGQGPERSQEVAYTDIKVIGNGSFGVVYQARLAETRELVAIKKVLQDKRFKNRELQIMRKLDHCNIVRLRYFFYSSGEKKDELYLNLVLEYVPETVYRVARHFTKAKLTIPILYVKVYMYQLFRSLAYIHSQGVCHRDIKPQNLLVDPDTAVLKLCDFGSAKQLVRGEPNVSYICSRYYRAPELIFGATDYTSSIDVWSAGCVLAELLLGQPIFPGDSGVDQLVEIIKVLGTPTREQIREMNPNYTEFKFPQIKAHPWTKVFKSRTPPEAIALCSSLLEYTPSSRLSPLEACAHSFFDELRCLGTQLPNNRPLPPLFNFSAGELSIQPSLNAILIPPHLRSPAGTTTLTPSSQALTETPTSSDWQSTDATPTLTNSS
STK33 inh – inhibitors of purified STK33 kinase, primary screen, biochemical, ADP-Glo luminescence, homogeneous, cell-free | inhibition, % at 10 µM | 320,000 compounds, 0.073% hits | MBP phosphorylation;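 active = inhibition at or above 25%, using the most active replicate where run in duplicate; inactive = inhibition below 25%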
Arr-AP2 CP1 – inhibitors of arrestin peptide binding to AP2, confirmation, biochemical, cherry pick 1, flow cytometry beads. GST-AP2 beads, FITC arrestin peptide binding; GST-fused beta2-adaptin appendage, R879A mutant. inhibition, % at 10 µM. 1,300 compounds, 2% hits. shares compounds with Arr AP2 block. AID 504908, 2011;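 active = inhibition above a set limit, roughly 3 SD of non-fluorescent compound noise, cut at about 38% in these data; inactive = inhibition at or below that limit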;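 note: loss of bead fluorescence from 50 nM FITC arrestin peptide bound to appendage; 0% = negative control wells and 100% = excess unlabelled arrestin peptide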
GST GSH counter – GST-fluorescein capture on glutathione beads, confirmation, artefact control for arrestin-AP2 inhibitor project, biochemical, cherry pick 1, flow cytometry; shares compounds with Arr AP2 block; GST-fluorescein binding to GSH beads, fluorescence, counter-screen; inhibition, % at 10 µM; 1,300 compounds, 2% hits;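 active = inhibition above 50%, about 3 SD of the inhibition seen with non-fluorescent compounds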;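 note: fluorescein maleimide labelled GST captured on 4 micron glutathione beads; higher means more loss of bead fluorescence from quenching or blocked binding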
An asterisk follows results filed as active; · = no result given.

SMILES | Arr AP2 block | DYRK1A inh | GSK3B inh | Rin1-Abl PPI inh | GSK3A inh | STK33 inh | Arr-AP2 CP1 | GST GSH counter
Cn1c(=O)n(C)c2cc(N3CCCC3)c(NC(=O)c3cccc(F)c3)cc21 | -7 | 4 | 0 | -1 | -1 | 2 | 25 | -2
CCOc1ccc(C(=O)NC(=S)Nc2ccc(NC(=O)c3ccco3)c(C)c2)cc1[N+](=O)[O-] | 100* | 4 | 0 | 1 | -2 | -2 | 1 | -2
COc1ccc(-c2csc(NC(=S)NC(=O)/C=C/c3ccco3)n2)cc1Br | 88* | 4 | 1 | 0 | 0 | 1 | -2 | -9
COc1ccc(CN(Cc2cc3cccc(C)c3[nH]c2=O)C(=O)N(C)C)cc1 | 3 | 3 | -2 | 0 | -5 | -1 | · | ·
N#CCCCn1c(=O)oc2ccccc21 | 2 | -47 | -4 | -3 | -3 | -1 | · | ·
CCSc1nc(N2CCOCC2)c2c(c1C#N)CC(C)(C)N(C)C2 | 54* | 23 | -1 | -1 | 5 | -1 | -15 | -6
CC(=O)Oc1ccc(C23c4ccccc4C2(OC(C)=O)c2cc(OC(C)=O)ccc23)cc1 (configuration not stated) | -17 | 2 | · | -2 | · | · | · | ·
CCCCC(=O)N1CCN(c2nc3ccc(Cl)cc3s2)CC1 | -1 | 0 | -3 | -1 | -3 | 0 | · | ·
COc1ccccc1CN1CC(C(=O)NCc2cc(F)cc(C(F)(F)F)c2)CCC1=O (configuration not stated) | -1 | -3 | 5 | 0 | 1 | 0 | 6 | 0
Cc1cc(NC(=O)c2cnn3c(C(F)(F)F)cc(-c4ccc(Br)cc4)nc23)no1 | 6 | 20 | 3 | -3 | -4 | -1 | -6 | -7
CCNc1nc(NCC)n2c(SCC(=O)Nc3cccc(Cl)c3)nnc2n1 | 59* | -7 | 0 | 0 | 3 | 0 | -8 | 2
Cc1ccccc1CCN1CCCC(CN(C)C(=O)c2ccc3ncccc3c2)C1 (configuration not stated) | -10 | 7 | 1 | 2 | -1 | -1 | · | ·
COc1cccc(OC)c1C(=O)Nc1cc2c(cc1N1CCOCC1)n(C)c(=O)n2C | -3 | · | 0 | -1 | -1 | -1 | -12 | -1
Cc1cc(NC(=O)COC(=O)CCS(=O)(=O)c2cc(Cl)ccc2Cl)no1 | 57* | 1 | 1 | 3 | -3 | 0 | -11 | 11
CNC(=S)N1CCC(NC(=O)C23CC4CC(CC(C4)C2)C3)CC1 | 56* | -6 | -2 | -1 | -2 | 0 | 4 | -6
O=C(Nc1ccccc1C(=O)N1CCOCC1)c1cccnc1 | -9 | 1 | -4 | 1 | -2 | 0 | · | ·
Cc1cccc2cc(CN(CC3CCCO3)C(=O)NC3CCCCC3)c(=O)[nH]c12 (configuration not stated) | -6 | -4 | 3 | -4 | · | 0 | 0 | -4
CCOC(=O)C1=C(COC(=O)Cc2ccc(Cl)cc2)NC(=O)NC1C (configuration not stated) | 4 | 0 | · | -1 | -6 | 0 | 9 | 1
Cc1cccc(C)c1OCc1cc(C(=O)N2CCC[C@H]2C(N)=O)no1 | -2 | -6 | 0 | 1 | · | -2 | · | ·
Cn1c(SCC(=O)Nc2sccc2C#N)nnc1C1CC1 | -5 | 3 | · | 1 | -3 | -2 | · | ·
COc1ccc(CCN2CC(C(=O)NCCc3ccc(F)cc3)CCC2=O)cc1 (configuration not stated) | 11 | 0 | -1 | -1 | 1 | -2 | 4 | -5
O=C(NCc1nnc2c(C(F)(F)F)cc(Cl)cn12)c1cccs1 | 56* | 2 | 1 | 0 | 17 | 2 | 14 | -2
CCCCCCSc1ccc([C@@H]2[C@H]3C(=O)N(C)C(=O)[C@H]3[C@]3(C(=O)OC)CCCCN23)cc1OC | 20 | 2 | · | 3 | 0 | 0 | · | ·
Cc1nnc(N/N=C/c2ccc(-c3ccc(Br)cc3)o2)n1N | 15 | -1 | 2 | -2 | 26 | -1 | · | ·
CC(Sc1nnc2n1CCCCC2)C(=O)Nc1ccc(S(N)(=O)=O)cc1 (configuration not stated) | 3 | -1 | · | 1 | · | · | · | ·
SMILES | Arr AP2 block | DYRK1A inh | GSK3B inh | Rin1-Abl PPI inh | GSK3A inh | STK33 inh | Arr-AP2 CP1 | GST GSH counter
COc1ccc(C2=Nn3c(nnc3-c3ccco3)SC2)cc1 | 33 | 38 | -2 | -2 | 16 | 0 | · | ·
CCOC(=O)CSc1nc(C)cc(Oc2ccc(=O)n(C)n2)n1 | 6 | 5 | -2 | 1 | -2 | 1 | · | ·
COc1ccc(NC(=S)N(CCCN2CCCC(C)C2)Cc2cccs2)cc1 (configuration not stated) | 54* | · | 6 | -2 | 0 | 0 | 5 | -7
CC(=O)N/N=C\c1cccc(OC/C=C/c2ccccc2)c1 | 58* | 0 | -22 | 1 | · | 0 | -16 | 0
O=S1(=O)CC(N2CCCC2)CN1Cc1ccccc1 (configuration not stated) | · | · | · | -2 | · | · | · | ·
COc1ccc(NC(=S)N2CCCC(c3nc4ccc(C)cc4[nH]3)C2)cc1 (configuration not stated) | 57* | -1 | 0 | -2 | 1 | -2 | -10 | -3
CCCNC(=O)c1ccc2c(=O)c(O)c(-c3ccc(C)cc3)[nH]c2c1 | 21 | -9 | 3 | 0 | -2 | -2 | · | ·
CCOc1ccc(Cc2noc3c2C(=O)CC(C)(C)C3)cc1OCC | 57* | · | -5 | -2 | -4 | 1 | 9 | -4
Cc1nc(NCCN2CCOCC2)c2oc3ccccc3c2n1 | 55* | -4 | 2 | 1 | -7 | -1 | 15 | -6
CCOC(=O)C1CCCN(c2c(NCCc3cccc(C)c3)c(=O)c2=O)C1 (configuration not stated) | 10 | -3 | 2 | -1 | -3 | -1 | · | ·
C#CCOCCOCCOCCNc1nc(N2CCN(C(=O)[C@H](CCCCN)n3cc([C@@H](N)[C@H](C)CC)nn3)CC2)nc(N2CCN(C(=O)[C@H](CCC(=O)O)n3cc([C@@H](N)CCSC)nn3)CC2)n1 | -7 | · | · | 0 | -1 | 0 | · | ·
COc1ccc(C2Nc3ccccc3C(=O)N2NS(C)(=O)=O)cc1OC (configuration not stated) | 71* | -4 | 1 | 6 | 1 | -2 | -2 | 1
Nc1ncc(-c2ccc(F)cc2)nc1N1CCN(CCO)CC1 | · | · | · | -6 | · | · | · | ·
